Experimental findings from ChEMBL document CHEMBL6134794, “Anti-Schistosomal activity and ADMET properties of 1,2,5-oxadiazinane-containing compound synthesized by visible-light photoredox catalysis” (RSC Med Chem, 2024) are described below.

Each structure is given as a SMILES string. Active and inactive are the calls of the source. The calls are words filed in the database; no cut-off is given here.

Series [1] relates to HeLa. Description: Cytotoxicity against human HeLa cells assessed as cell viability at 30 uM incubated for 48 hrs by absorbance based WST-8 assay (reference value: 100 %). The conditions noted are these: read-out: Activity. The series is classed as functional. The essentials:
(§1)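 HeLa cells seeded at 1,000 cells/well and exposed to compound at 10, 20 or 30 μM for 2 days. WST-8 absorbance was read at 405 nm. Viability is expressed relative to DMSO-treated wells (100%).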

Series [2] is described as follows: Stability of the compound in PBS at pH 7.4 at 5 uM assessed as compound remaining incubated for 5 hrs by LC-MS/MS analysis relative to control. Type of series: physicochemical. The conditions noted are these: read-out: Stability. The essentials: (§2)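 Compound at 5 μM in pH 1.2 dissolution test solution 1 or in PBS pH 7.4, held at 37 °C for 0, 1 and 5 h. Reactions were quenched with acetonitrile and centrifuged. Parent remaining was quantified by LC-MS/MS as a percentage of the 0 h sample.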

Series [3] in a line: Stability of the compound at pH 1.2 at 5 uM assessed as compound remaining incubated for 5 hrs by LC-MS/MS analysis relative to control. The series is classed as physicochemical. Conditions: buffer, read-out: Stability. An outline of the steps: as §2
Series [4] deals with Schistosoma mansoni. As to the kind of experiment: Anti-schistosomal activity against adult male Schistosoma mansoni assessed as motility by measuring pairing and varied movement intensity using viability scale at 10 uM incubated for 1 hr by inverted microscopic analysis. The series is classed as functional.
Series [5] has as its system Schistosoma mansoni. Description: Anti-schistosomal activity against adult female Schistosoma mansoni assessed as motility by measuring pairing and varied movement intensity using viability scale at 10 uM incubated for 24 hrs by inverted microscopic analysis. The series is classed as functional.
A short description of series [6]: Stability of the compound in PBS at pH 7.4 at 5 uM assessed as compound remaining incubated for 1 hr by LC-MS/MS analysis relative to control. Type of series: physicochemical. Conditions: read-out: Stability. The essentials: as §2
For series [7], the system named is Schistosoma mansoni. Description: Anti-schistosomal activity against adult female Schistosoma mansoni assessed as motility by measuring pairing and varied movement intensity using viability scale at 10 uM incubated for 120 hrs by inverted microscopic analysis. The series is classed as functional.
The test system of series [8] is Schistosoma mansoni. As to the kind of experiment: Anti-schistosomal activity against adult male Schistosoma mansoni assessed as motility by measuring pairing and varied movement intensity using viability scale at 10 uM incubated for 120 hrs by inverted microscopic analysis. Type of series: functional.
Series [9] can be described thus: Stability of the compound at pH 1.2 at 5 uM assessed as compound remaining incubated for 1 hrs by LC-MS/MS analysis relative to control. The series is classed as physicochemical. The conditions noted are these: buffer, read-out: Stability. The essentials: as §2
For series [10], the system named is Schistosoma mansoni. Description: Anti-schistosomal activity against adult male Schistosoma mansoni assessed as motility by measuring measuring pairing and varied movement intensity using viability scale at 10 uM incubated for 24 hrs by inverted microscopic analysis. The series is classed as functional.
Series [11] has as its system Schistosoma mansoni. As to the kind of experiment: Anti-schistosomal activity against adult male Schistosoma mansoni assessed as worm death at 10 uM incubated for 1 to 120 hrs by inverted microscopic analysis. Conditions: time 1-120 hrs. Type of series: functional, organism-based. The essentials:
(§3)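 Adult worms freshly isolated from infected mice; cultured in RPMI 1640 with 5% FBS and penicillin/streptomycin, with or without compound (0.1, 1, 10 μM), at 37°C under 5% CO₂.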

Series [12] can be described thus: Cardiotoxicity in human iPSC-CM cells assessed as effect on pulse waveform by measuring calcium ion influx at 0.2 to 20 uM incubated for 60 mins by fluorescent indicator analysis. The series is classed as toxicity, cell-based. The conditions noted are these: 1 h, dose 0.2-20 µM. The essentials: (§4)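 Human iPS cell-derived cardiomyocytes were seeded at 30,000 cells/well on gelatin and maintained 9 days. Cells were then stained with a Ca²⁺-sensitive cardiotoxicity dye kit. Ca²⁺ transients were recorded on an FDSS kinetic imager before and after compound addition.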

Series [13] is described as follows: Cardiotoxicity in human iPSC-CM cells assessed as effect on beat intervals by measuring calcium ion influx at 0.2 to 20 uM incubated for 60 mins by fluorescent indicator analysis. The series is classed as toxicity, cell-based. Conditions: 1 h, dose 0.2-20 µM. An outline of the steps: as §4
In series [14] the test system is Schistosoma mansoni. As to the kind of experiment: Anti-schistosomal activity against adult female Schistosoma mansoni assessed as worm death at 10 uM incubated for 1 to 120 hrs by inverted microscopic analysis. Type of series: functional, organism-based. The conditions noted are these: time 1-120 hrs. An outline of the steps:
as §3

For series [15], the system named is Schistosoma mansoni. Description: Anti-schistosomal activity against adult female Schistosoma mansoni assessed as motility by measuring pairing and varied movement intensity using viability scale at 10 uM incubated for 1 hr by inverted microscopic analysis. Type of series: functional.
Series [16] can be described thus: Apparent permeability in human Caco-2 cells at 25 uM incubated for 2 hrs by LC-MS/MS analysis. The series is classed as ADME, cell-based. The essentials: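 Compound at 25 µM in HBSS added to the apical side of cultured Caco-2 monolayers in transwells, with HBSS plus 1% BSA on the basolateral side. After 2 h both compartments were collected, acetonitrile-treated and centrifuged. Supernatants were quantified by LC-MS/MS and Papp calculated. "High" class means Papp above that of propranolol.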
(Passage across Caco-2 layers is used to estimate intestinal permeability.)

Series [17] is described as follows: Cardiotoxicity in human iPSC-CM cells assessed as decrease in beat interval by measuring calcium ion influx at 20 uM incubated for 60 mins by fluorescent indicator analysis. Type of series: toxicity, cell-based. Conditions: 1 h. An outline of the steps:
as §4

The nature of series [18]: Metabolic stability in human liver microsome assessed as compound remaining at 500 uM incubated for 10 mins in presence of NADPH and G6PDH by LC-MS/MS analysis. Conditions: liver microsomes.
Series [19] relates to Schistosoma mansoni. As to the kind of experiment: Anti-schistosomal activity against adult female Schistosoma mansoni assessed as motility by measuring full detachment with weak movement using viability scale at 10 uM incubated for 1 hr by inverted microscopic analysis. The series is classed as functional. An outline of the steps:
as §3

A short description of series [20]: Cardiotoxicity in human iPSC-CM cells assessed as effect on pulse waveform by measuring calcium ion influx at 2 uM incubated for 60 mins by fluorescent indicator analysis. The series is classed as toxicity, cell-based. Conditions: 1 h. An outline of the steps: as §4
The nature of series [21]: Metabolic stability in mouse liver microsome assessed as compound remaining at 500 uM incubated for 10 mins in presence of NADPH and G6PDH by LC-MS/MS analysis. Conditions: liver microsomes. For orientation: Microsomes from liver hold many membrane-bound enzymes, among them those of drug oxidation.
The nature of series [22]: Cardiotoxicity in human iPSC-CM cells assessed as effect on beat interval by measuring calcium ion influx at 2 uM measured within 60 mins by fluorescent indicator analysis. Type of series: toxicity, cell-based. Conditions: 1 h. The essentials: as §4
Series [23] can be described thus: Cardiotoxicity in human iPSC-CM cells assessed as effect on pulse waveform by measuring calcium ion influx at 20 uM incubated for 60 mins by fluorescent indicator analysis. Type of series: toxicity, cell-based. The conditions noted are these: 1 h. An outline of the steps: as §4
Series [24] deals with Schistosoma mansoni. As to the kind of experiment: Anti-schistosomal activity against adult female Schistosoma mansoni assessed as motility by measuring full detachment with weak movement using viability scale at 10 uM incubated for 120 hrs by inverted microscopic analysis. Type of series: functional.
Series [25] is described as follows: Metabolic stability in mouse liver microsome assessed as compound remaining at 500 uM incubated for 60 mins in presence of NADPH and G6PDH by LC-MS/MS analysis. Conditions: liver microsomes.
Series [26] can be described thus: Cardiotoxicity in human iPSC-CM cells assessed as decrease in beat interval by measuring calcium ion influx at 2 uM incubated up to 30 mins by fluorescent indicator analysis. The conditions noted are these: 0.5 h. Type of series: toxicity, cell-based. An outline of the steps: as §4
Series [27] has as its system Schistosoma mansoni. Description: Anti-schistosomal activity against adult female Schistosoma mansoni assessed as motility by measuring full detachment with weak movement using viability scale at 10 uM incubated for 24 hrs by inverted microscopic analysis. The series is classed as functional.
Series [28] can be described thus: Cardiotoxicity in human iPSC-CM cells assessed as effect on beat intervals by measuring calcium ion influx at 0.2 uM incubated for 60 mins by fluorescent indicator analysis. Type of series: toxicity, cell-based. Conditions: 1 h. The essentials:
as §4

Series [29] is described as follows: Cardiotoxicity in human iPSC-CM cells assessed as effect on pulse waveform by measuring calcium ion influx at 0.2 uM incubated for 60 mins by fluorescent indicator analysis. The series is classed as toxicity, cell-based. The conditions noted are these: 1 h. An outline of the steps:
as §4

Series [30] is described as follows: Metabolic stability in human liver microsome assessed as compound remaining at 500 uM incubated for 60 mins in presence of NADPH and G6PDH by LC-MS/MS analysis. Conditions: liver microsomes.
A short description of series [31]: Lipophilicity, logD of the compound in phosphate-buffered saline (PBS) at pH 7.4 at 100 uM incubated for 20 mins by UPLC analysis. The series is classed as physicochemical. Conditions: buffer, pH 7.4, 20 min. The essentials: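 Compound at 100 μM final in PBS with 1% DMSO. logD (pH 7.4) was derived from UPLC (BEH C18) retention times against standards of known logD. Mobile phase was ammonium acetate/acetonitrile, 2–98% B over 1 min at 0.8 mL/min.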

The test system of series [32] is HeLa. As to the kind of experiment: Cytotoxicity against human HeLa cells assessed as cell viability at 10 uM incubated for 48 hrs by absorbance based WST-8 assay (reference value: 100 %). The conditions noted are these: read-out: Activity. The series is classed as functional. The essentials:
as §1
For orientation: Tetrazolium assays rely on reduction of a dye to a coloured formazan, in cell work by metabolically active cells.

In general, Papp refers to the rate of passage across a membrane or cell layer, normalised by area and donor concentration. In the case of `O=C(C1CCCCC1)N1CC(=O)N2CCc3ccccc3C2C1` (stereo not given) [PRAZIQUANTEL], the viability at 30 µM in series [1] stood at 97.1%. The remaining at 5 h, 5 µM was 100% in series [2] and 95% in [3]. The Activity in [4] is 3.7; in [5] it was 3.3; in series [7], 3.3; in [8] it was 3.3; in [10] it was 3.7; in [12], “Non-toxic”. Besides, the Activity entry is “Non-toxic” in series [13] and 3.7 in [15]. Besides, the figures for the remaining at 1 h, 5 µM in series [6] and in [9] were 103% and 93.1%, respectively. For the same compound, the outcome in [11] and in series [14] was inactive. In series [16], the Papp at 2 h, 25 µM came out at 37.3 ×10⁻⁶ cm/s.
A word on the logD: it is lipophilicity at a set pH, counting ionised and neutral species. Take `O=C(C1CCCCC1)N1CON2CCc3ccccc3C2C1` (stereo not given): the Activity entry in series [17] is “Toxic”; in [19], 2; in series [20], “Non-toxic”; in [22], “Non-toxic”; in [4], 3; in series [23], “Non-toxic”. The Activity in [8] is reported as 3; in [24], 2.3; in [10], 3; in series [26] it was “Toxic”; in series [27], 2; in [28], “Non-toxic”. Besides, in [29], the Activity result was “Non-toxic”. Further, the values for the remaining at 10 min, 500 µM in series [18] and in series [21] were 47.3% and 2.7%, respectively. Also, the remaining at 5 h, 5 µM in [3] came to 94.9%. For the same compound, the remaining at 1 h, 5 µM is 95.2% in series [6] and 95.1% in series [9]. In addition, the remaining at 1 h, 500 µM in series [25] is 0.2%; in [30], 5.9%. Moreover, the result in series [11] was inactive. In series [31], this compound had a logD of 4.1. The apparent permeability (Papp) at 2 h, 25 µM in series [16] was 30.5 ×10⁻⁶ cm/s. The viability at 10 µM in [32] was determined as 93.1%.
